CHRM5 antagonist = human M5 muscarinic receptor antagonists, primary screen, CHO cells, Fluo-8 calcium fluorescence; actives 0.59% (n = 360,000); CHO-hM5 cells, ACh EC80; inhibition, % at 3 µM; AID 624040, 2012; Muscarinic acetylcholine receptor M5 (Homo sapiens), P08912;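 active means inhibition above a per-plate cutoff, the mean of that plate's test compounds plus 3 SD, cut at about 27% in these data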;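 further: 0% = acetylcholine EC80 with DMSO and 100% = DMSO without agonist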
Target sequence (P08912 whole entry, looked up): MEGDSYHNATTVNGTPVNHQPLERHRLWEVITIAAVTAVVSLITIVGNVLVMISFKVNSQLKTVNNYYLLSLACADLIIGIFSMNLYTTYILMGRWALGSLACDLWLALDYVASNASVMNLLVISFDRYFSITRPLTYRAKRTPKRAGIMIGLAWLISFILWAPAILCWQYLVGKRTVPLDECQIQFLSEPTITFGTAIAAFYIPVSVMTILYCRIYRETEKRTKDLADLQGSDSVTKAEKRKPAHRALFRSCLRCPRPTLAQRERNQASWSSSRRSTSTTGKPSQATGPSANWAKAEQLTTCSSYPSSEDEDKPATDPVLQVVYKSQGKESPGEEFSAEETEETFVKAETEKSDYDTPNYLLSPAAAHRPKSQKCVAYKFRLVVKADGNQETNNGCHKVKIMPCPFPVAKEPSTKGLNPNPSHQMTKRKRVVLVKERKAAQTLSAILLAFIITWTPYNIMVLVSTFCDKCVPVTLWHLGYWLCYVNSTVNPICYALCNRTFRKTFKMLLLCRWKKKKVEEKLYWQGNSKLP
M4 ag = human M4 muscarinic receptor agonists, primary screen, CHO-K1 cells, Fluo-8 calcium fluorescence. AID 624127, 2012. CHO-K1 hM4/Gqi5; vehicle 0%, full acetylcholine response 100%. activation, % at 3 µM. actives 0.14% (n = 360,000). Muscarinic acetylcholine receptor M4 (Homo sapiens), P08173;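 active means activation above the run mean over all test wells plus 3 SD, cut at about 32% in these data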;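 further: peak over basal fluorescence ratio per well then scaled between controls; 0% = DMSO wells and 100% = acetylcholine at EC100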
CHRM5 agonist = human M5 muscarinic receptor agonists, primary screen, CHO-K1 cells, Fluo-8 calcium fluorescence; CHO-K1 hM5 cells; 0% DMSO wells, 100% maximal acetylcholine response; activation, % at 3 µM; AID 624037, 2012; actives 0.19% (n = 360,000); Muscarinic acetylcholine receptor M5 (Homo sapiens), P08912;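 active means activation above the run's mean over test compounds plus 3 SD, cut at about 23% in these data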;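 further: signal is peak over basal fluorescence ratio across the kinetic read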
CHRM5 PAM = human M5 muscarinic receptor positive allosteric modulators, primary screen, CHO-K1 cells, Fluo-8 calcium fluorescence | actives 0.3% (n = 360,000) | activation, % at 3 µM | AID 624038, 2012 | Muscarinic acetylcholine receptor M5 (Homo sapiens), P08912 | CHO-K1 hM5, ACh EC20 PAM; 0% = ACh EC20, 100% = ACh EC100;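 active means activation above the run cutoff, the mean activation of all test compounds plus 3 SD, cut at about 18% in these data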
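Assay system: CHO-K1 hM5 cells / Incubation: Fluo-8 loading 80 min at 37 °C plus 30 min room temperature / Technique: Fluo-8 calcium dye fluorescence, kinetic read / Repeats: single replicate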
M4 antag = human M4 muscarinic receptor antagonists, primary screen, CHO cells, Fluo-8 calcium fluorescence. CHO-hM4 cells, ACh EC80. inhibition, % at 3 µM. actives 0.73% (n = 360,000). AID 624125, 2012;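 active means inhibition above its plate's cutoff, the mean inhibition of sample wells plus 3 SD, cut at about 27% in these data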;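 further: 0% = acetylcholine EC80 with DMSO and 100% = DMSO without agonist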
M4 PAM = human M4 muscarinic receptor positive allosteric modulators, primary screen, CHO-K1 cells, Fluo-8 calcium fluorescence; Muscarinic acetylcholine receptor M4 (Homo sapiens), P08173; actives 0.4% (n = 360,000); CHO-K1 hM4/Gqi5, ACh EC20; 0% = ACh EC20, 100% = maximal ACh; activation, % at 3 µM;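 active means activation above its plate's cutoff, the mean activation of sample wells plus 3 SD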
Numbers without * were called inactive. Most compounds without a hit are left out; they make up all but 1.8% or so of the library.

SMILES	CHRM5 antagonist	M4 ag	CHRM5 agonist	CHRM5 PAM	M4 antag	M4 PAM
C[C@H](CO)N1C[C@H](C)[C@@H](CN(C)Cc2ccc(O)cc2)OCc2cnnn2CCCC1=O	4	-1	-1	2	-2	7
CN1CCCC(CC2c3ccccc3Sc3ccccc32)C1 (stereo not given)	99*	11	2	-19	99*	-18
CC1CCCCN1CC(=O)Nc1ccc(N2CCCCCC2)cc1 (stereo not given)	-3	2	-12	-7	5	-14
COC(=O)NNC(=O)C12CC3CC(CC(C3)C1)C2	-7	2	-1	2	-3	11
Cc1sc2ncnc(N3CCC(C(=O)N(C)CC(=O)Nc4ccccc4Cl)CC3)c2c1C	-1	20	-1	-16	11	-2
CN(Cc1ccc(F)cc1)C(=O)c1ccc(NC(=O)CC2SC(N3CCCC3)=NC2=O)cc1 (stereo not given)	-1	0	4	4	-20	11
COC(=O)c1cc(NC(=O)Nc2cccc(Cl)c2)ccc1Cl	32*	20	11	-22	20	-13
COc1cccc(NC(=O)NNC(=O)C(C)Oc2ccc3ccccc3c2)c1 (stereo not given)	-1	2	-2	-4	6	-4
O=C(Nc1cccc(C(F)(F)F)c1)C(=O)N1CCCCC1	-7	0	1	20*	5	8
O=C(N/N=C/c1ccccc1)C(=O)N/N=C/c1ccccc1	-2	0	-3	2	-3	-7
Cc1[nH]c2ccccc2c1/C=N/Nc1ccc([N+](=O)[O-])cc1	31*	16	15	-9	13	-7
NS(=O)(=O)c1ccc(N=Nc2c(O)ccc3ccccc23)cc1	4	1	-1	1	-3	-4
CN(C)CCCN(C(=O)c1ccc(C(=O)c2ccccc2)cc1)c1nc2cc3c(cc2s1)OCCO3	28*	12	-6	-5	-11	2
COc1ccc(C2=Nn3c(nnc3-c3ccccc3F)SC2)cc1OC1CCOC1 (stereo not given)	3	8	0	-16	-11	2
CN(c1ccccc1)S(=O)(=O)c1ccc(NC(=O)c2ccccc2)cc1	9	4	-2	-10	5	-8
CCCCCCCCN1C(=O)[C@H](CC(=O)N2CCSCC2)C[C@@]2(C(=O)OCC)CCCC=C12	-14	-3	-2	12	-17	3
CCc1nc2c(OCCOc3ccc(F)cc3)cccn2c1N(C=O)Cc1ccc(OC)cc1	1	7	-2	-2	-15	2
CN(C)CC/C=C1/c2ccccc2Sc2c(O)cc(Cl)cc21	98*	2	-6	-16	50*	-15
CCc1nnc(NC(=O)CSc2nncc(=O)n2N)s1	-21	1	0	24*	-6	6
COc1ccc(C/C(C)=N/NC(=O)c2ccc(Cl)cc2)cc1	-5	1	4	-3	0	1
O=C(Nc1nc(-c2ccccc2)cs1)c1ccc(N2CCOCC2)c([N+](=O)[O-])c1	30*	22	11	-18	44*	-35
CC1(Cc2cc(Cl)ccc2C(F)(F)F)C(=O)Nc2cc(C(F)(F)F)ccc21 (stereo not given)	1	0	0	-6	-11	2
CNC(=O)C[C@H]1C(=O)N(c2ccccc2)C[C@@H]1C	-9	0	-3	9	0	0
CC(=O)Nc1ccc(Nc2ccccc2)cc1	-2	2	1	3	-4	15
NC(=O)c1nsc(C(=O)N(c2ccccc2)C(C(=O)NC2CCCCC2)c2ccc(O)cc2)c1N (stereo not given)	13	13	-2	-9	-11	-7
SMILES	CHRM5 antagonist	M4 ag	CHRM5 agonist	CHRM5 PAM	M4 antag	M4 PAM
O=C(NCC(c1cccs1)N1CCOCC1)c1ccc(Cl)nc1 (stereo not given)	10	0	2	-2	0	8
Cc1cc(C)c2c(N)c(C(=O)Nc3ccc(F)cc3)sc2n1	6	7	-4	-4	4	27*
O=C1NC(=Nc2ccccc2)S/C1=C\c1cccnc1	22	2	1	-7	-4	-1
CCOc1cc(CNCc2ccccc2)ccc1OCc1ccc(Cl)cc1	26	34*	12	-13	28*	-15
COC(=O)[C@@]1(Sc2ccc(C)cc2)CC(=O)N[C@@H]1c1ccco1	-13	2	-1	5	-18	11
CCN(CC)S(=O)(=O)c1ccc(N2CCOCC2)c(NC(=O)c2[nH]c(C)c(C(C)=O)c2C)c1	11	9	3	-3	-3	29*
Clc1cccc(NCc2ccccc2)n1	7	4	-5	-1	0	22*
CCCN1CN(Cc2ccccc2)CC2=C1CC(C)(C)CC2=O	-16	1	-2	7	0	6
O=C(c1ccc(Cl)c([N+](=O)[O-])c1)N(c1ccccn1)c1ccccn1	9	0	0	20*	-1	7
O=C(NCC[C@H]1CC[C@H](NS(=O)(=O)c2ccccc2F)[C@@H](CO)O1)c1ccc(F)cc1	7	2	1	-4	11	-4
Cc1ccc(C(=O)N/C(=C/c2cn(-c3ccccc3)nc2-c2ccccc2)C(=O)O)cc1	3	1	7	20*	0	9
Cc1ccc(CCNS(=O)(=O)c2ccc3c(c2)NC(=O)CCS3)cc1	-14	7	2	2	-8	5
COCCOc1ccc(C(F)(F)F)cc1NC(=O)c1ccccc1	1	0	1	-5	-2	12
S=C1NC[C@H](Cc2ccccc2)N1CC1CCN(CCCCc2ccccc2)CC1	23	3	-3	-15	28*	-15
O=C(CSc1cn[nH]n1)Nc1cccc(C(F)(F)F)c1	10	2	1	0	3	2
